Here are results for nine compounds from ChEMBL document CHEMBL1127289, “DNA-directed alkylating agents. 6. Synthesis and antitumor activity of DNA minor groove-targeted aniline mustard analogues of pibenzimol (Hoechst 33258)” (J Med Chem, 1994).

What is called ILS is how much longer treated animals lived than controls. For orientation: IC50 means the point on the concentration scale where inhibition reaches its midpoint.

Active and inactive are the calls of the source.

For experiment [1], the species on record is Mus musculus. In words: Tested for percentage increase in lifespan of drug-treated tumor-bearing animals when treated at optimal dose. In kind it is functional. The procedure, abridged:
(§1)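 P388 leukemia: 10^6 tumor cells inoculated intraperitoneally. 24 h later (day 1), a single intraperitoneal dose in 0.1 mL of 30% v/v EtOH/water. The optimal dose is given in mg/kg. ILS is the percentage increase in lifespan at the optimal dose; ILS > 20% is considered significant. Groups of 6 animals, with long-term survivors counted.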

Experiment [2] can be described thus: (§2) Hypersensitivity factor(HF) was determined as ratio of IC50(AA8) to IC50(UV4). The class given is functional. The procedure, abridged: (§3)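 AA8 (wild-type) and UV4 (mutant) lines maintained in log phase in Alpha MEM with 10% fetal calf serum. Drug exposure for 18 h, ended by three washes in fresh medium, then a further 72 h growth. Cell density read by methylene blue staining. IC50 is the nominal concentration giving 50% of control density, with eight controls per plate. HF = IC50(AA8)/IC50(UV4).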

Experiment [3] relates to CHO-AA8. Description: Concentration of the drug to inhibit chinese hamster ovary derived cell (AA8) growth in culture. As to conditions: Cricetulus griseus. In kind it is functional, cell-based. The procedure, abridged:
as §3

A further experiment relates to P388. Description: Concentration of the drug to inhibit wild type P388 murine leukemia cell growth in culture. In kind it is functional, cell-based. As to conditions: Mus musculus. The procedure, abridged:
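P388 cells maintained in log phase in RPMI 1640 with 10% fetal calf serum. Drug present throughout 72 h growth. Final density read by a modified MTT method. IC50 is the nominal concentration reducing cell density to 50% of controls, with eight control cultures per plate.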

Experiment [4] deals with Mus musculus. In words: Tested for the intraperitoneal optimal dose of 0.1 mL in tumor cells. In kind it is functional. The essentials:
as §1

In experiment [5] the test system is Nucleic Acid. Description: (§4) Intrinsic association constant for reversible binding of compounds to calf thymus DNA at 20 degree C. In kind it is functional. The arrangement: scale not given here. As to conditions: Bos taurus.
In experiment [6] the test system is Nucleic Acid. The experiment is described as §4. The settings on record: Bos taurus. In kind it is nucleic-acid assay.
The subject of experiment [7] is CHO-AA8. The experiment is described as §2. In kind it is functional, Cricetulus griseus. The essentials:
as §3

For experiment [8], the species on record is Mus musculus. In words: Tested for percentage increase in lifespan of drug-treated tumor-bearing animals when treated at optimal dose; NA=Inactive. In kind it is functional, organism-based. The essentials: as §1
Experiment [9] is filed under the species Mus musculus. Description: Tested for percentage increase in lifespan of drug-treated tumor-bearing animals when treated at optimal dose; Inactive. The class given is functional, organism-based. The procedure, abridged:
as §1

`CN1CCN(c2ccc3[nH]c(-c4ccc5[nH]c(Cc6ccc(N(CCCl)CCCl)cc6)nc5c4)nc3c2)CC1` yielded an ILS in the experiment listed under Mus musculus [1] of 71%. In experiment [2], the Ratio came to 59. In addition, the figures for the half-inhibitory concentration (IC50) in the experiment with CHO-AA8 [3] and in the experiment with P388 were 1500 nM and 850 nM, respectively. In addition, the OD in the experiment on Mus musculus [4] was 13.3 mg/kg. Further, in the experiment with Nucleic Acid [5], the DNA binding was found to be 6.73 M⁻¹.
The compound `CN1CCN(c2ccc3[nH]c(-c4ccc5[nH]c(-c6ccc(N(C)CCCl)cc6)nc5c4)nc3c2)CC1` registered an ILS in the experiment filed under Mus musculus [1] of 86%. Also, the Ratio in experiment [2] amounted to 14. Besides, the figures for the IC50 in the experiment on CHO-AA8 [3] and in the experiment on P388 were 5750 nM and 500 nM, respectively. In the experiment on Mus musculus [4], the OD was 30 mg/kg.
With `CCN(CC)c1ccc(-c2nc3cc(-c4nc5cc(N6CCN(C)CC6)ccc5[nH]4)ccc3[nH]2)cc1`, the DNA binding in the experiment on Nucleic Acid [6] is 6.24 log M-1. Besides, in the experiment filed under Mus musculus [1], the ILS was 50%. The figures for the IC50 with CHO-AA8 [3] and with P388 were 10000 nM and 1200 nM, respectively. Besides, the Ratio in the experiment on CHO-AA8 [7] is recorded as 1.5. Besides, in the experiment with Mus musculus [4], the OD is 20 mg/kg.
Turning to `CCN(CCCl)c1cc(CN(C)C)cc(NC(=O)c2ccc(C(=O)Nc3cc(CN(C)C)cc(N(CC)CCCl)c3)cc2)c1`, the IC50 in the experiment with P388 amounted to 7000 nM.
`CN1CCN(c2ccc3[nH]c(-c4ccc5[nH]c(CCc6ccc(N(CCCl)CCCl)cc6)nc5c4)nc3c2)CC1` gave an ILS in the experiment filed under Mus musculus [1] of 52%. Besides, the Ratio in [2] turned out to be 47. Besides, the IC50 came out at 330 nM in the experiment with CHO-AA8 [3] and 10 nM with P388. In the experiment on Mus musculus [4], this compound gave an OD of 3.9 mg/kg. This compound displayed a DNA binding in the experiment with Nucleic Acid [5] of 6.3 M⁻¹.
In the experiment filed under Mus musculus [1], `CN1CCN(c2ccc3[nH]c(-c4ccc5[nH]c(CCCCCCc6ccc(N(CCCl)CCCl)cc6)nc5c4)nc3c2)CC1` displayed an ILS of 23%. In addition, the Ratio in experiment [2] is 20. Further, the IC50 in the experiment with CHO-AA8 [3] is 400 nM; with P388, 60 nM. Further, in the experiment with Mus musculus [4], the OD worked out at 8.9 mg/kg. The same compound came in with a DNA binding in the experiment on Nucleic Acid [5] of 3.89 M⁻¹.
Take `CN1CCN(c2ccc3[nH]c(-c4ccc5[nH]c(-c6ccc(N(CCCl)CCCl)cc6)nc5c4)nc3c2)CC1`: the DNA binding in the experiment with Nucleic Acid [6] was 7.52 log M-1. Also, the ILS in the experiment filed under Mus musculus [1] is on record as 106%. Besides, the IC50 worked out at 1680 nM with CHO-AA8 [3] and 800 nM in the experiment with P388. Further, the Ratio in the experiment with CHO-AA8 [7] came out at 24. This compound also returned an OD in the experiment on Mus musculus [4] of 30 mg/kg.
As to `CN1CCN(c2ccc3[nH]c(-c4ccc5[nH]c(-c6ccc(O)cc6)nc5c4)nc3c2)CC1` [HOECHST 33258], the DNA binding with Nucleic Acid [6] was 1.82 log M-1. In addition, the ILS entry in the experiment listed under Mus musculus [8] is “inactive”. In the experiment on P388, this compound registered an IC50 of 1200 nM. Also, in the experiment with Mus musculus [4], the OD was found to be 20 mg/kg.
With `CN1CCN(c2ccc3[nH]c(-c4ccc5[nH]c(CCCc6ccc(N(CCCl)CCCl)cc6)nc5c4)nc3c2)CC1`, in experiment [2], the Ratio stood at 46. Besides, the IC50 in the experiment on CHO-AA8 [3] came to 1320 nM; in the experiment with P388, 20 nM. Also, the ILS entry in the experiment listed under Mus musculus [9] is “inactive”. The compound also showed an OD in the experiment with Mus musculus [4] of 5.9 mg/kg. Moreover, the DNA binding in the experiment on Nucleic Acid [5] came out at 4.55 M⁻¹.
